The source made the active and inactive calls. The rule behind the calls is not given here.

One experiment relates to HeLa. The experiment can be described thus: Cytotoxicity against human HeLa cells after 4 days by ELISA reader assay. Format: functional, cell-based. To be noted: 96 h. The gist of the method: (§1)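 Cells grown per supplier, seeded at 2–4 × 10⁴ per well, left overnight in medium with 10% FBS at 37 °C under 5% CO₂, then exposed to compounds. WST (cell counting kit-8) reagent added for a further 4 h, absorbance read at 450 nm. IC50 from four-parameter logistic fit; mean ± S.D. of three experiments, each in triplicate.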

Experiment [1] has as its target T1, DNA topoisomerase 1 (Homo sapiens) (UniProt P11387).
T1 sequence (whole entry): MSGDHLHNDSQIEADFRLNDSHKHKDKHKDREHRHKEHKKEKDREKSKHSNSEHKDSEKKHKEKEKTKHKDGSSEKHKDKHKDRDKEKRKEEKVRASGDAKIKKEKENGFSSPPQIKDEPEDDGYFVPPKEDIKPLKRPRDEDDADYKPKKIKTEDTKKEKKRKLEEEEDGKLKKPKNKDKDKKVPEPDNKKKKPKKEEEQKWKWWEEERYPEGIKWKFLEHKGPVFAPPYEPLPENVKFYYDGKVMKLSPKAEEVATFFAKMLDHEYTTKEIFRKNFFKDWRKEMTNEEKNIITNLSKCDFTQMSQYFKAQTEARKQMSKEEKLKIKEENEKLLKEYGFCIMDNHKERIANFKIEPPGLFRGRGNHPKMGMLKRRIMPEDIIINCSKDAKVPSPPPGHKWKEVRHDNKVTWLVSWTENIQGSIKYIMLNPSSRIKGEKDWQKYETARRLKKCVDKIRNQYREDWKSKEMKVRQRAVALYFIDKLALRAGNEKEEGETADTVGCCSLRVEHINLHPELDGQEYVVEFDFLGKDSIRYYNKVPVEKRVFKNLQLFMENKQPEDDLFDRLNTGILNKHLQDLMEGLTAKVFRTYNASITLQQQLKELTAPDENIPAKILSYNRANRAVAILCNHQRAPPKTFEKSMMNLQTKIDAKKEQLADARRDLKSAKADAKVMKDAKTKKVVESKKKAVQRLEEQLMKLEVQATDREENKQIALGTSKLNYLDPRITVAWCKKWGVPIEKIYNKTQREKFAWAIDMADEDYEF
The experiment can be described thus: Inhibition of human recombinant DNA topoisomerase 1-mediated relaxation of supercoiled pBR322 DNA at 20 uM after 30 mins by agarose gel electrophoresis. In outline: (§2)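 Recombinant human topo I (0.4 units) with 100 ng supercoiled pBR322, 30 min at 37 °C in 10 mM Tris–HCl pH 7.9, 150 mM NaCl, 0.1% BSA, 1 mM spermidine, 5% glycerol. Compounds from 20 mM DMSO stock. Products run on 1% agarose in TAE, 15 V for 7 h, ethidium-stained, bands quantified under UV.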

Experiment [2] addresses T1, DNA topoisomerase 1 (Homo sapiens). The experiment can be described thus: Inhibition of human recombinant DNA topoisomerase 1-mediated relaxation of supercoiled pBR322 DNA at 100 uM after 30 mins by agarose gel electrophoresis. The gist of the method: as §2
For experiment [3], the target named is DNA topoisomerase 2-alpha (Homo sapiens) (UniProt P11388). The experiment is described as follows: Inhibition of human DNA topoisomerase 2alpha-mediated relaxation of supercoiled pBR322 DNA at 20 uM after 30 mins by agarose gel electrophoresis. The gist of the method: (§3)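 Human topo IIα (1 unit) with 200 ng supercoiled pBR322, 30 min at 30 °C in 10 mM Tris–HCl pH 7.9, 50 mM NaCl, 50 mM KCl, 5 mM MgCl2, 1 mM EDTA, 1 mM ATP plus BSA. Products run on 1% agarose in TAE at 25 V for 4 h, ethidium-stained, supercoiled DNA quantified under UV.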

In the next experiment the test system is K562. The experiment is described as follows: Cytotoxicity against human K562 cells after 4 days by ELISA reader assay. The class given is functional, cell-based. The note with it: K562, 96 h. In outline: as §1
Experiment [4] has as its target DNA topoisomerase 2-alpha (Homo sapiens) (UniProt P11388). The experiment is described as follows: Inhibition of human DNA topoisomerase 2alpha-mediated relaxation of supercoiled pBR322 DNA at 100 uM after 30 mins by agarose gel electrophoresis. The gist of the method: as §3
The subject of another experiment is HCT-15. The experiment is described as follows: Cytotoxicity against human HCT15 cells after 4 days by ELISA reader assay. The class given is functional, cell-based. To be noted: HCT-15, 96 h. In outline: as §1
Another experiment concerns MCF7. The experiment can be described thus: Cytotoxicity against human MCF7 cells after 4 days by ELISA reader assay. To be noted: MCF7, 96 h. Format: functional, cell-based. The gist of the method: as §1
The subject of another experiment is DU-145. The experiment is described as follows: Cytotoxicity against human DU145 cells after 4 days by ELISA reader assay. Format: functional, cell-based. To be noted: DU-145, 96 h. In outline: as §1

DNA topoisomerase 2-alpha (Homo sapiens), sequence (P11388 whole entry): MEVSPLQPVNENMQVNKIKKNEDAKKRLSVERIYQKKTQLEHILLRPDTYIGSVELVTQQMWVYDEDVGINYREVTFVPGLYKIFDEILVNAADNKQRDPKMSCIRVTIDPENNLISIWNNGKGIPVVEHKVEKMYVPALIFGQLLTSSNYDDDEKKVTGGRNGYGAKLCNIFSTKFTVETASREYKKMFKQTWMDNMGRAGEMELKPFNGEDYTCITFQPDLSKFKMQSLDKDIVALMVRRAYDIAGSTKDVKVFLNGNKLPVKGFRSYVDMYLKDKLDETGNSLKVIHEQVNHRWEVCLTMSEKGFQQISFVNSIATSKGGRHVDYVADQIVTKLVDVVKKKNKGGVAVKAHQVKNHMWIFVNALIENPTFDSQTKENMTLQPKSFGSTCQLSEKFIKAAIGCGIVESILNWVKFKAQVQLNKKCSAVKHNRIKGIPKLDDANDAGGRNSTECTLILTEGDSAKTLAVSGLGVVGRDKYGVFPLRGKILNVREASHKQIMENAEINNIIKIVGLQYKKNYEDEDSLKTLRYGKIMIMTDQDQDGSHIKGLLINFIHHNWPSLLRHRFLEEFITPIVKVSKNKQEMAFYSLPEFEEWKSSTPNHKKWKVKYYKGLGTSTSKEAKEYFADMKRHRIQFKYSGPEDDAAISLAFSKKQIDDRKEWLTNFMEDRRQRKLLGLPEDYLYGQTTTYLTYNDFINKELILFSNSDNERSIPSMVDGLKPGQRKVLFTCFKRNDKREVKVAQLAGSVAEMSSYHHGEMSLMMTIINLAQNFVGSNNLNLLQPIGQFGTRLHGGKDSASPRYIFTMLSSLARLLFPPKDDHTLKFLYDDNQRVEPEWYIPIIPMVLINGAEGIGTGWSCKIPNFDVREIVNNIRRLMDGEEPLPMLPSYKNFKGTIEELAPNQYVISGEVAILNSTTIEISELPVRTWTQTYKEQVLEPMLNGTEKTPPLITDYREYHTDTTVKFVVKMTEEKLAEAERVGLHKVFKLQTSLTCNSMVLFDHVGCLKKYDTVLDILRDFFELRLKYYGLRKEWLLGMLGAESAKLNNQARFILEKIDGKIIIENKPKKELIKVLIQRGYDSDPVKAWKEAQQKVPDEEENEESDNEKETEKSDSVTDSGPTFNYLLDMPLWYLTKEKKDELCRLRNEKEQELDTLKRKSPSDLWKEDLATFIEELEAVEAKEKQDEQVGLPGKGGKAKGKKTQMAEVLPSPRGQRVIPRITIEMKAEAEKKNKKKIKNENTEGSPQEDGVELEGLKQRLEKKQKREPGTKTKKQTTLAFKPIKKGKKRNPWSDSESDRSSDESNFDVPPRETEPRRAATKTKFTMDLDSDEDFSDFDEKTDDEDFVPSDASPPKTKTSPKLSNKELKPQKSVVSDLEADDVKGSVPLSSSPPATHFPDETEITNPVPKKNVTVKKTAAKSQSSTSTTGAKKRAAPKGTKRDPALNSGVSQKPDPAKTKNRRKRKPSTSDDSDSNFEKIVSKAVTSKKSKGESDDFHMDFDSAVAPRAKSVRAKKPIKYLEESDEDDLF

Consider `Cc1ccccc1-c1cc(-c2ccoc2)cc(-c2ccc(Cl)s2)n1`, for which the half-maximal inhibitory concentration (IC50) (in general, the concentration that inhibits the measured activity by half) in the experiment on HeLa amounted to 19 µM; with K562, 12.3 µM; with HCT-15, 0.99 µM; with MCF7, 1.43 µM; with DU-145, 18.5 µM. In experiment [1], the inhibition (as a rule, the drop in the measured response relative to a control, in per cent) was “inactive”. Further, the inhibition in experiment [2] came to 4.6%; in experiment [3], 49.2%; in [4], 60.7%.
`Clc1ccc(-c2cc(-c3ccc(Cl)o3)cc(-c3ccc(Cl)s3)n2)cc1`: the IC50 in the experiment on HeLa was determined as 25.1 µM; in the experiment with K562, 19.3 µM; in the experiment with HCT-15 it was 25.3 µM; with MCF7, 12.6 µM; with DU-145, 23 µM. In experiment [1], the inhibition entry was “inactive”. Also, the inhibition stood at 2.2% in experiment [2], 42.7% in experiment [3] and 59.8% in experiment [4].
Turning to `Cc1ccsc1-c1cc(-c2ccc(Cl)o2)cc(-c2cccnc2)n1`, the IC50 in the experiment with HeLa is more than 50 µM; in the experiment with K562 it was 12.3 µM; with HCT-15 it was more than 50 µM; in the experiment with MCF7, 5.81 µM; in the experiment with DU-145, 30.8 µM. Also, the inhibition result in experiment [1] is “inactive”. In addition, the inhibition in experiment [2] worked out at 21.4%; in experiment [3] it was 25.5%; in experiment [4], 57.2%.
Consider `Clc1ccc(-c2cc(-c3ccoc3)cc(-c3ccccc3Cl)n2)s1`, for which the IC50 with HeLa was determined as 19 µM; with K562 it was 15.8 µM; in the experiment with HCT-15, 1.1 µM; in the experiment with MCF7, 7.36 µM; in the experiment with DU-145, 16.4 µM. For the same molecule, in [1], the inhibition result was “inactive”. Further, the inhibition amounted to 0% in [2], 37.6% in [3] and 49.5% in experiment [4].
Take `Cc1ccc(-c2cc(-c3ccoc3)cc(-c3ccc(Cl)s3)n2)cc1`: the IC50 with HeLa is 28.7 µM; with K562, 17.9 µM; in the experiment with HCT-15 it was 1.17 µM; in the experiment with MCF7, 5.34 µM; with DU-145, 25.3 µM. The inhibition result in [1] is “inactive”. For the same molecule, the inhibition in experiment [2] worked out at 0%; in experiment [3], 53.6%; in experiment [4], 50.3%.
Regarding `Cc1ccsc1-c1cc(-c2ccco2)cc(-c2ccc(Cl)cc2)n1`, the IC50 with HeLa stood at 24.5 µM; in the experiment on K562 it was 20.7 µM; with HCT-15, 0.71 µM; in the experiment on MCF7 it was 0.89 µM; in the experiment with DU-145 it was 26.7 µM. Further, in experiment [1], the inhibition result is “inactive”. Moreover, the inhibition amounted to 1% in experiment [2], 17.8% in experiment [3] and 56.3% in [4].
In the case of `Cc1ccc(-c2cc(-c3ccoc3)cc(-c3ccc(Cl)s3)n2)o1`, the IC50 in the experiment on HeLa was 26.5 µM; with K562, 12.7 µM; in the experiment on HCT-15 it was 0.79 µM; with MCF7, 1.9 µM; with DU-145, 33.4 µM. Further, the inhibition entry in experiment [1] is “inactive”. The inhibition in [2] was 13.2%; in experiment [3], 54%; in experiment [4] it was 60.5%.
As for `Clc1ccc(-c2cc(-c3ccoc3)cc(-c3ccc(Cl)s3)n2)cc1`, the 50% inhibitory concentration (IC50) was determined as 16.5 µM in the experiment on HeLa; 19.6 µM in the experiment on K562; 0.64 µM in the experiment with HCT-15; 2.6 µM in the experiment on MCF7; 29.5 µM in the experiment on DU-145. Besides, the inhibition entry in [1] is “inactive”. In addition, the inhibition in [2] came out at 2.3%; in experiment [3] it was 56.9%; in experiment [4], 62.7%.

Source of the values: ChEMBL document CHEMBL1157684, “2-Thienyl-4-furyl-6-aryl pyridine derivatives: synthesis, topoisomerase I and II inhibitory activity, cytotoxicity, and structure-activity relationship study” (Bioorg Med Chem, 2010).
